Rows were chosen to be rich in hits. Some 2.9% of all compounds tested hit in one or more screens of this group.
CAL PDZ FP-1 = blocks peptide binding to human CAL PDZ domain; inhibition, % at 20 µM; actives 0.02% (n = 330,000); AID 504414; Q9HD26; purified CAL PDZ, TMR-peptide fluorescence polarization, 1 h;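 active = highest replicate inhibition of at least 40%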;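 note: plate controls were DMSO neutral control wells for no effect and unlabeled competitor peptide control wells for full effect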
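material = purified tagged CAL PDZ domain construct (CerCALP) | buffer or medium = sodium phosphate/NaCl buffer pH 7.4 with TCEP, IgG, Thesit | reagent = TMR-labelled reporter peptide T*-PRC34 bound in PDZ groove | incubation = 1 h room-temperature incubation prior to read | measured by = fluorescence polarization (mP) | evaluation = percent inhibition from loss of millipolarization | control set = unlabelled peptide and DMSO controls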
SIRT5 block = inhibitors of human sirtuin-5 desuccinylase. Q9NXA8. Purified SirT5, succinyl-peptide AMC, trypsin-coupled fluorescence. inhibition, % at 15 µM. actives 1.1% (n = 330,000); in the data active = inhibition above about 15%
ERAP1 inh = inhibitors of human ERAP1 aminopeptidase; recombinant ERAP1, Leu-AMC fluorescence, 60 min; inhibition, % at 10.7 µM; actives 0.15% (n = 340,000);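 active = mean replicate inhibition of at least 30%, or all replicates individually reaching that 30% level; inactive = mean below 30% and not every replicate reaching it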;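 note: 0% = neutral control wells and 100% = L-leucinethiol positive control wells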
Target sequence (Q9NZ08 whole entry, looked up): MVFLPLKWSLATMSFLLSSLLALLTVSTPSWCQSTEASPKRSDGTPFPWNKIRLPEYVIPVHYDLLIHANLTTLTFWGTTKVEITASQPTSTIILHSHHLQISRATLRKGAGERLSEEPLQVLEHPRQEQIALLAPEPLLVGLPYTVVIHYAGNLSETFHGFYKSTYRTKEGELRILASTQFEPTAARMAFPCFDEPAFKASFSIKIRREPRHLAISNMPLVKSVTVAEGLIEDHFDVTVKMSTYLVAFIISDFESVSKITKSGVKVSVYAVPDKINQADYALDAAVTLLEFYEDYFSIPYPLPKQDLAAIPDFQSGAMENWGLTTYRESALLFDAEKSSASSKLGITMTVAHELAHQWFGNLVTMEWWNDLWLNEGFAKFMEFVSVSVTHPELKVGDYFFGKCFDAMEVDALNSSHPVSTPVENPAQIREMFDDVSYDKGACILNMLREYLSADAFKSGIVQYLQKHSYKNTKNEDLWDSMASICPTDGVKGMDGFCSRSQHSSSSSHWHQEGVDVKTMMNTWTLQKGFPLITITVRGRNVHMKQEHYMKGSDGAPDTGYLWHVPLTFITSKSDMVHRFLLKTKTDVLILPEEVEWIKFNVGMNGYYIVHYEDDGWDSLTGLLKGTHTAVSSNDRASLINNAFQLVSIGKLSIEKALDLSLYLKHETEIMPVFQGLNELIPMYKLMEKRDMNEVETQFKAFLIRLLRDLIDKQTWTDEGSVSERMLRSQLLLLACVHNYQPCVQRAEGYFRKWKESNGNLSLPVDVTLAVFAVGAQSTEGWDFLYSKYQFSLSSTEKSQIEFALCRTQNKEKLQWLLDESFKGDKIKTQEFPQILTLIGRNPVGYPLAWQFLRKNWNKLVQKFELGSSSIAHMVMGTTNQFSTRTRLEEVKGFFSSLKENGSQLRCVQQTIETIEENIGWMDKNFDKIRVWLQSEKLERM
DENV2 CPE rescue = protects cells from dengue virus 2 cytopathic effect. DENV2-infected cells, cytopathic effect rescue, plate reader. CPE inhibition, % at 9.99 µM. actives 1.7% (n = 350,000); in the data active = CPE inhibition above about 20%, passing the limit was not always enough; tested in BHK-21 cells;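 note: 0% = median of neutral control wells and 100% = median of positive control wells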
CAL PDZ FP-2 = inhibitors of human CAL PDZ peptide binding; Q9HD26; inhibition, % at 24.9 µM; purified CAL PDZ, TMR-peptide fluorescence polarization, 1 h; actives 0.92% (n = 300,000);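 active = mean inhibition of at least 30% with at least half of replicates also reaching 30%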;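 note: 0% = DMSO neutral control and 100% = excess unlabeled competitor peptide PRC23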
S100A4 MyoIIA = inhibitors of human S100A4 binding to myosin IIA peptide. AID 652163. actives 0.14% (n = 360,000). inhibition, % at 10.7 µM. S100A4/TAMRA-MyoIIA peptide fluorescence polarization. P26447;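 active = mean inhibition of at least 70% across replicates, with every replicate also reaching that level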
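Material: S100A4 monomer protein | Medium: HEPES pH 7.2 with CaCl2, KCl, NaCl, DTT, Triton | Reagent: Labelled myosin peptide probe, 5 nM | Doses: One dose per compound | Times: 5 min incubation before reading | Benchmarks: Neutral control DMSO, positive control TFP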
Numbers without * were called inactive; ? = inconclusive; nt = no result shown; + = active, no number.

SMILES	CAL PDZ FP-1	SIRT5 block	ERAP1 inh	DENV2 CPE rescue	CAL PDZ FP-2	S100A4 MyoIIA
CO[C@H]1CN(C)C(=O)c2cc(NC(=O)Nc3ccc(Cl)cc3)ccc2OC[C@H](C)N(C)C[C@@H]1C	nt	-3.3	0.0	50.1*	nt	4.3
COc1ccc(S(=O)(=O)N2CCN(C(=O)c3ccco3)CC2)c(C)c1C	6.6	-4.2	0.3	?	74.8*	4.4
CCCC(=O)Nc1ccc2c(c1)OC[C@H](C)N(C(=O)CN(C)C)C[C@@H](C)[C@@H](OC)CN(C)C2=O	nt	3.0	nt	?	nt	5.4
O=C(Nc1ccc(Cl)cc1)N[C@H]1CC[C@H](CCNC(=O)c2ccccc2F)O[C@@H]1CO	nt	-1.6	4.6	1.9	nt	80.8*
CCCCNC(=O)c1ccc(NS(=O)(=O)c2ccc3[nH]c(=O)[nH]c3c2)cc1	-1.1	-3.5	-1.9	22.7*	-4.1	-0.8
C/C(=N\NC(=O)c1nnn(-c2nonc2N)c1-c1cccs1)c1cccnc1	-2.8	-0.9	-0.5	1.2	-2.7	-1.2
O=C(C[C@@H]1CC[C@@H]2[C@H](COC[C@@H](O)CN2Cc2cccc(C(F)(F)F)c2)O1)NCCc1ccccc1	nt	-0.1	-4.2	-4.9	nt	-2.3
C[C@@H]1CN([C@@H](C)CO)C(=O)c2cc(C#CCN(C)C)cnc2O[C@H]1CN(C)Cc1ccc(-c2ccccc2)cc1	nt	-1.5	-0.5	-2.6	nt	2.0
C[C@H](O)C#Cc1ccc([C@H]2[C@H](CO)N3CCCCN(CC4CC4)C[C@@H]23)cc1	nt	-0.3	-1.3	-0.6	nt	-2.9
COC(=O)CC1=C(c2ccc([N+](=O)[O-])cc2)CCC1=O	0.5	15.6*	-1.8	?	6.1	-13.7
CCOC(=O)C1(CCOC)CCN(Cc2ccc3nonc3c2)CC1	0.8	-1.1	nt	-1.0	-2.2	-1.3
COc1ccccc1-c1ccc2c(c1)O[C@H](CN(C)S(=O)(=O)c1ccc(F)cc1)[C@@H](C)CN([C@@H](C)CO)S2(=O)=O	nt	23.5*	-0.1	?	nt	0.3
CN(C)CC(=O)N1[C@@H]2c3cccc(=O)n3C[C@H]1[C@H](CO)[C@H]2C(=O)NCc1ccccc1	nt	8.3	0.1	20.2*	nt	1.6
CCOC(=O)/C(C#N)=C1/C(=O)N(Cc2ccccc2)c2ccccc21	0.3	21.3*	10.2	-2.5	5.5	4.3
CNC[C@@H]1Oc2ncc(-c3ccccc3F)cc2C(=O)N([C@@H](C)CO)C[C@@H]1C	nt	-5.3	1.3	10.1	nt	-6.0
Cc1cc2ccccn2c1C(=O)c1ccc(F)cc1	-2.0	-0.9	-1.2	0.3	-4.4	-6.1
COc1cc2c(cc1OC)C(c1ccc(Cl)cc1)CC(=O)N2 (centres undefined)	0.1	17.2*	-0.2	2.4	-2.6	-4.3
C[C@H]1CN([C@@H](C)CO)C(=O)c2cccc(NS(=O)(=O)c3ccc(Cl)cc3)c2O[C@@H]1CN(C)Cc1ccc(C(=O)Nc2ccccc2N)cc1	nt	5.4	0.7	21.5*	nt	2.1
COc1ccc(NC(=O)Nc2ccc3c(c2)CC(=O)N([C@H](C)CO)C[C@H](C)[C@H](CN(C)C(=O)NC2CCCCC2)O3)cc1	nt	-3.0	2.4	29.3*	nt	6.6
Nc1[nH]c(C(=O)c2ccc(Br)cc2)c(-c2ccc(Cl)cc2)c1C(=O)NCCc1c[nH]c2ccccc12	nt	-1.1	-1.4	44.0*	nt	-4.0
CCNC(=O)Nc1ccc2c(c1)C(=O)N(C)[C@@H]1CC[C@@H](CC(=O)NCc3cccc(F)c3)O[C@H]1CO2	nt	nt	nt	-0.5	nt	nt
CCOC(=O)c1c(NC(=O)COC(=O)CCNS(=O)(=O)c2ccccc2)sc(C(=O)NC)c1C	-3.8	-6.9	37.6*	9.1	nt	-1.8
COc1ccc(S(=O)(=O)N[C@H]2CC[C@H](CCn3cc(-c4ccccc4F)nn3)O[C@@H]2CO)cc1	nt	-3.9	2.0	-4.0	nt	2.4
COc1ccc(OC)c(S(=O)(=O)N2CCN(c3c(C)cccc3C)CC2)c1	0.0	-1.4	-5.8	26.9*	nt	-1.5
Cc1cccc(/C=N/NC(=O)c2cc(C)nc3ccccc23)n1	-0.6	13.6	3.0	10.3	150.8*	-12.0
SMILES	CAL PDZ FP-1	SIRT5 block	ERAP1 inh	DENV2 CPE rescue	CAL PDZ FP-2	S100A4 MyoIIA
CO[C@@H](C(=O)N(C)C[C@H]1OCc2ccccc2-c2ccccc2C(=O)N([C@@H](C)CO)C[C@@H]1C)c1ccccc1	nt	19.3*	0.0	-2.4	nt	-29.3
CN1CCN(C(=O)C[C@H]2CC[C@@H]3[C@H](COc4ccc(NC(=O)C5CC5)cc4C(=O)N3C)O2)CC1	nt	-3.3	-0.6	6.5	nt	9.5
COc1cc(SC)ccc1C(=O)OC(C)C(=O)Nc1ccc(NC(C)=O)cc1 (centres undefined)	-1.0	-2.6	-3.1	-3.4	56.0*	0.1
Cc1ccc(CCNC(=O)C2CCCN2S(=O)(=O)c2ccc3c(c2)CCC(=O)N3)cc1 (centres undefined)	-0.4	nt	nt	nt	nt	nt
CC(=O)NC12CC3CC(C1)CC(C(=O)Nc1ccc(C)c(S(=O)(=O)N4CCCCCC4)c1)(C3)C2	-1.4	-1.0	-8.5	-4.5	-3.1	-3.4
Cc1ccc(NC(=O)C2(c3cccs3)CCOCC2)cc1C	-0.8	1.6	-1.8	26.2*	-2.2	-3.7
OC[C@H]1Nc2ccc(-c3cccc(F)c3)cc2[C@@H]2[C@H]1CCN2Cc1ccc(F)cc1	nt	7.5	-2.7	47.6*	nt	24.3
O=C(c1cnccn1)N1CC(=O)N2[C@@H](CO)[C@H](c3ccc(-c4ccc(F)cc4)cc3)[C@@H]2C1	nt	1.2	1.9	0.0	nt	14.2
CC(=O)N1CC[C@@H]2[C@@H](CO)Nc3ccc(-c4cccc(F)c4)cc3[C@@H]21	nt	-11.8	1.6	28.6*	nt	2.0
Cc1ccccc1N1Cc2ccccc2C1=O	nt	-1.3	1.7	37.4*	nt	-3.6
C[C@@H]1CN([C@H](C)CO)S(=O)(=O)c2ccc(/C=C/c3ccccc3)cc2O[C@@H]1CN(C)C(=O)NC1CCCCC1	nt	-9.5	0.0	-3.5	nt	2.7
CNC[C@@H]1OCCCC[C@@H](C)Oc2ccc(NC(=O)Nc3c(C)noc3C)cc2C(=O)N([C@H](C)CO)C[C@H]1C	nt	2.0	-0.2	21.8*	nt	-17.9
C[C@H]1CN([C@@H](C)CO)C(=O)c2cc(NC(=O)CCCN(C)C)ccc2O[C@H]1CN(C)C(=O)NC1CCCCC1	nt	1.0	-0.4	-0.2	nt	10.0
C/C(=N\NC(N)=O)c1cccc(Cl)c1	-1.9	0.3	-1.2	37.6*	-5.9	-1.1
COc1ccc(CCN(C)C(=O)c2c(C)nn(CC(C)C)c2Cl)cc1OC	-1.2	-3.3	2.7	-9.0	103.5*	-3.9
COCCn1c(C)cc(C2=NNC(=Nc3ccccc3)SC2)c1C	-1.1	nt	nt	nt	+	nt
O=C1CCCC2=C1C(c1ccc(Br)cc1)c1c([nH]c(=S)[nH]c1=O)N2 (centres undefined)	0.3	nt	nt	nt	-4.6	nt
COc1ccc(NC(=O)Nc2cccc3c2O[C@@H](CN(C)Cc2ccc(Oc4ccccc4)cc2)[C@H](C)CN([C@@H](C)CO)C3=O)cc1	nt	16.3*	0.2	-1.3	nt	-2.0
O=C(Nc1ccc(Cl)cc1)N[C@@H]1CC[C@H](CCNC(=O)c2ccccc2F)O[C@H]1CO	nt	1.8	0.6	-10.0	nt	?
Cc1c(NC(=O)C(C)OC(=O)c2cc(Cl)ccc2O)c(=O)n(-c2ccccc2)n1C (centres undefined)	-2.7	-4.2	-0.8	30.7*	-2.2	-2.5

Screens deposited in PubChem by Broad Institute.
